{
  "source": "ChEMBL document CHEMBL5346895",
  "about": "“Small molecule inhibitors of intestinal epithelial anion exchanger SLC26A3 (DRA) with a luminal, extracellular site of action” (Eur J Med Chem, 2023)",
  "key": {"[1]": {"target": "T1, Chloride anion exchanger (Mus musculus) (UniProt Q9WVC8)", "T1 sequence (whole entry)": "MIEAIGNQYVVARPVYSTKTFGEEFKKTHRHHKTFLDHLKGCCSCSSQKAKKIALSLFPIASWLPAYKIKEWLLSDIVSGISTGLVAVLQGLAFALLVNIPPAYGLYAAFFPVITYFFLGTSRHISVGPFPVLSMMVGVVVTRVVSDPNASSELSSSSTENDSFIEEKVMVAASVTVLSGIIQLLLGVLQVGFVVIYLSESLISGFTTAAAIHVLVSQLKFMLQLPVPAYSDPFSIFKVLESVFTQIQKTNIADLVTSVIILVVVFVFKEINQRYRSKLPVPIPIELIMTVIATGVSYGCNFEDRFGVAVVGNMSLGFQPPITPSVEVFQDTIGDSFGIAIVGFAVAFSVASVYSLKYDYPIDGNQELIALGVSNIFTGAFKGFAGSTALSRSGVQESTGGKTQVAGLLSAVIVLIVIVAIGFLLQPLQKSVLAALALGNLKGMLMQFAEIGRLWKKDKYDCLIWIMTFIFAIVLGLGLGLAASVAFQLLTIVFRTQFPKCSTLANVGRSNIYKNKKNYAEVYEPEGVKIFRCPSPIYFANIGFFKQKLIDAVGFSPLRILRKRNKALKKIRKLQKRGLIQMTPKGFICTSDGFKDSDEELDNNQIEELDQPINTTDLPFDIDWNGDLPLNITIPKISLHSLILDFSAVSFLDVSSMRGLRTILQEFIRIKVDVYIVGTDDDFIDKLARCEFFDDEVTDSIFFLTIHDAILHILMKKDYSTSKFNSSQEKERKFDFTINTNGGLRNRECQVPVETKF", "assay": "Inhibition of mouse SLC26A3 expressed in FRT cells coexpressing YFP iodide-sensing protein at 5 times IC50 incubated for 10 mins by fluorescence quenching analysis relative to control", "assay_type": "cell-based"}, "[2]": {"target": "T1, Chloride anion exchanger (Mus musculus)", "assay": "Inhibition of mouse SLC26A3 expressed in FRT cells coexpressing YFP iodide-sensing protein at 5 times IC50 incubated for 10 mins followed by compound washout by fluorescence quenching analysis relative to control", "assay_type": "cell-based"}, "[3]": {"target": "T2, Solute carrier family 26 member 6 (Homo sapiens) (UniProt Q9BXS9)", "T2 sequence (whole entry)": "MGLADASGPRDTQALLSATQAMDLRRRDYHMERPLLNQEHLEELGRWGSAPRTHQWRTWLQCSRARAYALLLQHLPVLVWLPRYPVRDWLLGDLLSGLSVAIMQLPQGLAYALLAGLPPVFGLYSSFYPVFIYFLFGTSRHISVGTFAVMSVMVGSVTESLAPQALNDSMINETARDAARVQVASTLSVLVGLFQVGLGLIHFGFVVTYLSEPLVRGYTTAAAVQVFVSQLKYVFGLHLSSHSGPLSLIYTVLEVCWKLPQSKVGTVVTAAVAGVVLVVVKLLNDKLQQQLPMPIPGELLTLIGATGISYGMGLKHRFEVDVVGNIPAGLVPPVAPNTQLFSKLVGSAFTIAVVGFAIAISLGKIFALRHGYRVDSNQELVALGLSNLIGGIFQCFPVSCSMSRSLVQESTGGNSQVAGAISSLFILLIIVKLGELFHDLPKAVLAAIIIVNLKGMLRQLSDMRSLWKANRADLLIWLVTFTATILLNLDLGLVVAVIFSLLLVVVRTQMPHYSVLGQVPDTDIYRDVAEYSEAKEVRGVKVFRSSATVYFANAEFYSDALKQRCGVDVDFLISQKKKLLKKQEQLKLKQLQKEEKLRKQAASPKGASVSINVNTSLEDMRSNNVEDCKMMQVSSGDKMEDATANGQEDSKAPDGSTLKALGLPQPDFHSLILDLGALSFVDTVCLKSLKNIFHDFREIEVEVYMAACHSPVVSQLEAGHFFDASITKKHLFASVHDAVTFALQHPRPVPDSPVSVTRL", "assay": "Inhibition of SLC26A6 (unknown origin) at 10 uM by YFP-based assay relative to control"}, "Pendrin (Homo sapiens)": {"target": "T3, Pendrin (Homo sapiens) (UniProt O43511)", "T3 sequence (whole entry)": "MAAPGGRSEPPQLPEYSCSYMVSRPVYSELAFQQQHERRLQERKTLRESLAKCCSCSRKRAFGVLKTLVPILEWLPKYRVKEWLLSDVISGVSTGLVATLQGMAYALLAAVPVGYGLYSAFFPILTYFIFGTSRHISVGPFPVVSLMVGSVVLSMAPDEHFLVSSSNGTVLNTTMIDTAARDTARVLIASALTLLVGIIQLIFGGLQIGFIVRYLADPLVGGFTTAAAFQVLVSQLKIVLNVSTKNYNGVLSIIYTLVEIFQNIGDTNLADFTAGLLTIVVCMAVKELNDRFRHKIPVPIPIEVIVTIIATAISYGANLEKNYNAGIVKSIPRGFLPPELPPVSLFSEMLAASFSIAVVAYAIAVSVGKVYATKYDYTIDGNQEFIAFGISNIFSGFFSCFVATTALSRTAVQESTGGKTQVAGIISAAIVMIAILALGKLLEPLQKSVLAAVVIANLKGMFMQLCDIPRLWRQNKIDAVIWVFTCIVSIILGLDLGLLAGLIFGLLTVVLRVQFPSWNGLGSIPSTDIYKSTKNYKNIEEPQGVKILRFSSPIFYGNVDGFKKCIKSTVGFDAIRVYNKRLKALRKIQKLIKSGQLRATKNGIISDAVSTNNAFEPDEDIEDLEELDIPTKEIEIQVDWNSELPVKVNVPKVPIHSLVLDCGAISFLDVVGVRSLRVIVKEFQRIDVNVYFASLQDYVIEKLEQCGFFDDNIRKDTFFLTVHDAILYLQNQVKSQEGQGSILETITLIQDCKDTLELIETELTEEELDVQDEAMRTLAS", "assay": "Inhibition of SLC26A4 (unknown origin) at 10 uM by YFP-based assay relative to control"}, "[4]": {"target": "T1, Chloride anion exchanger (Mus musculus)", "assay": "Inhibition of mouse SLC26A3 expressed in FRT cells coexpressing YFP iodide-sensing protein at 2 times IC50 measured for 14 secs by fluorescence quenching analysis relative to control", "assay_type": "cell-based", "settings": "time 14.0 sec", "outline": "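Onset kinetics in FRT cells co-expressing murine slc26a3 and YFP halide sensor. […] Fluorescence read for 1 s before and 12 s after syringe-pump addition of iodide solution (NaCl replaced by 140 mM NaI). Inhibition taken from the quenching rate.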"}, "[5]": {"assay": "Effect on loperamide-induced constipation in CD-1 mouse assessed as stool hydration at 10 mg/kg, po via gavage administered 1 hr prior to loperamide administration measured for 3 hrs (reference value: 49 +/- 2 %)", "assay_type": "functional", "settings": "time 4 hrs", "outline": "(§1)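 CD1 mice (bred in house, 8–12 weeks). Test compound given by oral gavage at 10 mg/kg in saline with 5% DMSO and 10% Kolliphor-HS, or vehicle alone, 1 h before loperamide (0.3 mg/kg ip in PBS with 5% ethanol). Mice then held in metabolic cages with free food and water. Stool collected over 3 h for total weight and pellet count. Water content from wet vs dry stool weight.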"}, "Mus musculus": {"system": "Mus musculus", "assay": "Effect on loperamide-induced constipation in CD-1 mouse assessed as increase in stool weight at 10 mg/kg, po via gavage administered 1 hr prior to loperamide administration measured for 3 hrs", "assay_type": "functional, organism-based", "settings": "time 4.0 hrs", "outline": "as §1"}},
  "note": "The source made the active and inactive calls. The calls are words filed in the database; no cut-off is given here.",
  "data": [
    {"compound": "Cc1ccccc1COc1ccc2oc(-c3ccccc3)c(C(=O)O)c2c1", "values": [
      {"measurement": "inhibition", "setting": "[1]", "result": 87, "unit": "%"},
      {"measurement": "inhibition", "setting": "[2]", "result": 25, "unit": "%"},
      {"measurement": "inhibition", "setting": "[3]", "result": 37, "unit": "%"},
      {"measurement": "inhibition", "setting": "Pendrin (Homo sapiens)", "result": -13, "unit": "%"},
      {"measurement": "inhibition", "setting": "[4]", "result": 38, "unit": "%"}
    ]},
    {"compound": "Cc1cc(C)cc(N(C)S(=O)(=O)c2nnc(NC(=O)COc3ccc(C)c(C)c3)s2)c1", "values": [
      {"measurement": "inhibition", "setting": "[3]", "result": 32, "unit": "%"},
      {"measurement": "inhibition", "setting": "Pendrin (Homo sapiens)", "result": 17, "unit": "%"}
    ]},
    {"compound": "O=C(Nc1cccc(-c2nc3ccccc3c(=O)o2)c1)c1ccc(Cl)cc1", "values": [
      {"measurement": "inhibition", "setting": "[3]", "result": 4, "unit": "%"},
      {"measurement": "inhibition", "setting": "Pendrin (Homo sapiens)", "result": -3, "unit": "%"}
    ]},
    {"compound": "O=c1cc(COc2ccccc2Cl)nc2scc(-c3ccccc3)n12", "values": [
      {"measurement": "inhibition", "setting": "[1]", "result": 92, "unit": "%"},
      {"measurement": "inhibition", "setting": "[2]", "result": 32, "unit": "%"},
      {"measurement": "inhibition", "setting": "[3]", "result": 9, "unit": "%"},
      {"measurement": "inhibition", "setting": "[4]", "result": 66, "unit": "%"},
      {"measurement": "Activity", "setting": "[5]", "result": 55, "unit": "%"},
      {"measurement": "Activity", "setting": "Mus musculus", "result": "Active"}
    ]}
  ]
}
